Assay outcomes as filed in PubChem BioAssay.
KCNQ1 act – human KCNQ1 channel potentiation or activation | CHO-K1 KCNQ1, thallium flux FluxOR fluorescence; active compounds read high | B-score at 10 µM | hit rate 0.35% among 310,000;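 active = fluorescence ratio B-score, a plate-corrected score, at least three library SD, with initial intensity B-score within 5 SD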
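Assay system: CHO-K1 cells stably expressing KCNQ1; Medium: assay buffer with matched DMSO; Also added: K+/Tl+ depolarizing stimulus; Dosing: single dose; Timing: dye 90 min, compound 20 min, room temperature; Measured by: kinetic FluxOR thallium fluorescence, 10-s 1-Hz baseline, 110-s post-stimulus read; Read-out: peak-minus-minimum fluorescence over initial fluorescence, negative-control normalized, B-scored.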
Kir21 block – Kir2.1 (mouse) channel inhibition | P35561 | HEK293-Kir2.1, FluxOR thallium flux fluorescence; active compounds read low | B-score at 10 µM | hit rate 0.85% among 310,000 | AID 1672;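 active = fluorescence ratio B-score at or below minus 3 SD of library scores, with starting-brightness B-score within 2 SD, cut at about -4.2 in these data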;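 also: channel flux triggered by added potassium and thallium sulfate stimulus; B-score of peak minus minimum fluorescence over baseline after thallium stimulus; more negative B-score means stronger Kir2.1 block with less thallium influx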
KCNQ1 inh – inhibitors of human KCNQ1 potassium channel. P51787. CHO-K1 KCNQ1, FluxOR thallium flux fluorescence; active compounds read high. B-score at 10 µM. hit rate 1.3% among 310,000;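 active = compounds whose thallium flux B-score, printed positive for inhibition, exceeds three library SD while starting fluorescence stays within three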;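 also: channel opened by potassium depolarization with thallium stimulus after 20 min compound exposure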
KCNK9 block – human KCNK9 channel inhibition | hit rate 1.2% among 310,000 | B-score at 10 µM | Q9NPC2 | HEK293 KCNK9, FluxOR thallium flux fluorescence; active compounds read low;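 active = ratio B-score over 3 SD below the library mean, with starting fluorescence within 5 SD of its mean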;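 also: negative B-score means less thallium flux so channel inhibition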
KCNK3 inh – human KCNK3 channel inhibition, primary screen; hit rate 0.84% among 340,000; AID 602410; CHO-KCNK3 thallium flux, FluxOR fluorescence; active compounds read low; O14649; B-score at 10 µM;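 active = B-score under library mean minus 4 SD, starting fluorescence ratio at most library mean plus 5 SD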;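 also: more negative B-score means stronger inhibition of thallium flux through KCNK3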
hERG protect – compounds protecting human hERG from proarrhythmic drug block; Q12809; hit rate 0.51% among 310,000; activation (rescue from dofetilide block), less the hit threshold, % at 10 µM; CHO-hERG, FluxOR thallium flux, dofetilide IC70 present;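 active = activation above the mean of controls blocked by dofetilide plus 5 SD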;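 also: thallium influx through hERG after potassium depolarization seen as dye fluorescence rise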
KCNQ1 inh valid – confirmation of human KCNQ1 potassium channel inhibitors; shares compounds with KCNQ1 inh; KCNQ1 cell line, FluxOR thallium flux fluorescence; inhibition, % at 10 µM; hit rate 93% among 1,600; AID 588353;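 active = primary screen active, with duplicate mean exceeding buffer control mean plus 3 SD of buffer wells, cut at about 28% in these data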;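 also: 0% = buffer control ratio and 100% = XE991 inhibitor control ratio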
CHO Tl flux – counter-screen for KCNQ1 inhibitors: effect in parental CHO cells; shares compounds with KCNQ1 inh; parental CHO-K1, FluxOR thallium flux fluorescence ratio; active compounds read low; zero means no signal rise above baseline; fluorescence ratio (Tl flux) at 10 µM; hit rate 21% among 1,600; AID 588366;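 active = mean of duplicate thallium-flux fluorescence ratios in parental host cells more than 5 SD below the buffer control mean, cut at about 0.38 in these data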;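 also: ratio is peak minus minimum fluorescence divided by baseline fluorescence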
KCNQ1 ephys val – confirmation of human KCNQ1 potassium channel inhibitors by electrophysiology | shares compounds with KCNQ1 inh | KCNQ1-CHO cells, automated patch clamp current | calls only at 10 µM | hit rate 20% among 490;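 active = KCNQ1 current drop exceeding 3 SD of negative control wells, seen in both duplicate runs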;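 also: steady state current during a 2 s step from -80 to +40 mV; negative values mean current inhibition and positive values mean potentiation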
KCNQ2 inh – selectivity of KCNQ1 inhibitors: inhibition of rat KCNQ2 channel | KCNQ2 cells, FluxOR thallium flux fluorescence | inhibition, % at 10 µM | hit rate 71% among 1,600 | shares compounds with KCNQ1 inh;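 active = mean percent inhibition of the KCNQ2 thallium signal more than 5 SD above the buffer-only control wells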;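 also: KCNQ2 expressed in CHO cells; 0% = buffer control wells and 100% = XE-991 inhibitor control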
KCNQ1-KCNE1 inh – KCNQ1 inhibitor that also blocks human KCNQ1/KCNE1 channel; shares compounds with KCNQ1 inh; KCNQ1/KCNE1 cells, FluxOR thallium flux fluorescence; inhibition, % at 10 µM; hit rate 77% among 1,600; AID 652147;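 active = mean percent inhibition of duplicate wells above the buffer-only control mean plus 3 SD of those controls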;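 also: 0% = buffer only wells and 100% = XE-991 inhibitor control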
Active calls of the source: *; i = inactive; nt = no result given; + = active, no number. In the library only some 3.7% were active in any assay of this set; here they are far more common.

SMILES	KCNQ1 act	Kir21 block	KCNQ1 inh	KCNK9 block	KCNK3 inh	hERG protect	KCNQ1 inh valid	CHO Tl flux	KCNQ1 ephys val	KCNQ2 inh	KCNQ1-KCNE1 inh
CC1CN(S(=O)(=O)c2cccc(C(=O)Nc3ccccc3N3CCCCC3)c2)CC(C)O1 (stereo unspecified)	i	-0.9	7*	i	i	-9	76*	0.39	nt	114%*	88%*
CC1CCCN(S(=O)(=O)c2ccc3[nH]c4c(c3c2)CCCC4)C1 (stereo unspecified)	i	0.13	12*	i	i	-5	104*	0.43	i	99%*	130%*
O=C(NCCc1ccc(F)cc1)Nc1ccc([N+](=O)[O-])cc1	i	1.6	i	i	i	-16	nt	nt	nt	nt	nt
COc1ccc(Oc2nc(C)cc(C)c2S(C)(=O)=O)cc1	i	0.04	i	i	i	-10	nt	nt	nt	nt	nt
CC1Sc2ccc(S(=O)(=O)N3CCC(C(=O)NCC(C)c4ccccc4)CC3)cc2NC1=O (stereo unspecified)	i	-0.23	7*	i	i	-11	56*	0.53	nt	i	i
COCCn1c(C(C)C)nc2ccccc21	i	0.04	i	i	i	0	nt	nt	nt	nt	nt
S=C(NCc1ccncc1)Nc1ccc(Cl)c(Cl)c1	i	0.15	6*	i	i	-13	33*	0.58	nt	i	i
O=C(Nc1ccc(Oc2ccc3ccccc3c2)cc1)c1ccco1	i	0.83	14*	i	i	-23	150*	0.35*	nt	i	186%*
S=C(NCc1ccco1)Nc1ccc(Oc2ccccc2)cc1	i	-0.01	8*	i	i	-18	45*	0.43	nt	59%*	66%*
COc1ccc(Nc2nc(-c3cc4cccc(OC)c4oc3=O)cs2)cc1	i	0.05	i	i	i	-6	nt	nt	nt	nt	nt
CC(C)Oc1ccc(-c2nc(NCC3CCCO3)c3ccccc3n2)cc1 (stereo unspecified)	i	0.54	8*	i	i	-14	98*	0.46	i	108%*	120%*
CC1=CC(C)(C)N=C(Nc2nc(C)c3cc(C)cc(C)c3n2)N1	i	-1	6*	i	i	-24	79*	0.51	nt	70%*	59%*
CN1CCN(S(=O)(=O)c2ccc(NC(=O)Nc3cccc(Cl)c3)cc2)CC1	i	0.76	11*	i	i	-21	62*	0.48	nt	65%*	i
Cc1ccc(Cl)cc1N1CCN(C(=O)CSc2nnc3n2C(C)(C)Cc2ccccc2-3)CC1	i	0.79	17*	i	-9*	-31	148*	0.28*	nt	145%*	+
COc1ccc(C(C)=O)cc1CSc1nncn1C	i	-0.82	8*	i	i	-4	64*	0.43	nt	60%*	35%*
O=C(CCc1ccc(O)cc1)N/N=C/c1coc2ccccc2c1=O	i	0.16	i	i	i	-9	nt	nt	nt	nt	nt
CC(C)(C)NC(=O)C(c1ccco1)N(Cc1ccc2c(c1)OCO2)C(=O)c1snc(C(N)=O)c1N (stereo unspecified)	i	2.5	i	i	i	-8	nt	nt	nt	nt	nt
COc1ccccc1OCCCCN1CCN(c2ccccc2OC)CC1	i	0.78	i	i	i	-3	nt	nt	nt	nt	nt
CC(C)c1nc(SCC(=O)N2c3ccccc3CC2C)c2ccccc2n1 (stereo unspecified)	i	0.67	9*	i	i	-12	74*	0.38*	nt	96%*	72%*
